Data taken from ChEMBL document CHEMBL1123998, “Radioiodinated benzodiazepines: agents for mapping glial tumors” (J Med Chem, 1988).
pKi: −log10 of the molar value.

Experiments:
Rattus norvegicus [1] = species: Rattus norvegicus; assay: Radioligand binding in adrenal tissue after 6 hr; type: functional
How it was run: (§1)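 Male Sprague-Dawley rats (160–265 g) under light ether received 16–19 μCi ¹²⁵I-ligand in 0.20–0.25 mL 15:85 EtOH/PBS pH 6.0 via the femoral vein. They were decapitated at 5 min, 30 min, 2, 6 or 24 h, and tissues were weighed and gamma-counted. Results are % injected dose/g wet tissue, normalized to a 200-g rat; N = 5 per time point.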

Rattus norvegicus [2] = species: Rattus norvegicus; assay: Radioligand binding in kidney tissue after 24 hr r; type: functional; how it was run: as §1
Rattus norvegicus [3] = species: Rattus norvegicus; assay: Radioligand binding in adrenal gland after 30 min; type: functional; how it was run: as §1
Rattus norvegicus [4] = species: Rattus norvegicus; assay: Radioligand binding in blood after 30 min; type: functional; how it was run: as §1
Rattus norvegicus [5] = species: Rattus norvegicus; assay: Radioligand binding in blood after 24 hr r; type: functional; how it was run: as §1
Rattus norvegicus [6] = species: Rattus norvegicus; assay: Radioligand binding in heart tissue after 6 hr; type: functional; how it was run: as §1
Rattus norvegicus [7] = species: Rattus norvegicus; assay: Radioligand binding in thyroid tissue after 24 hr r; type: functional, Thyroid gland; how it was run: as §1
Rattus norvegicus [8] = species: Rattus norvegicus; assay: Radioligand binding in adrenal gland after 5 min; type: functional; how it was run: as §1
Rattus norvegicus [9] = species: Rattus norvegicus; assay: Radioligand binding in kidney tissue after 2 hr; type: functional; how it was run: as §1
[10] = molecular target: GABA-A receptor; anion channel; assay: Binding affinity for GABA-A benzodiazepine receptor of rat brain
How it was run: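 Frozen rat brain (central receptor) and kidney (peripheral site) sections, 20 μm, were prewashed 3 × 5 min in 50 mM Tris pH 7.4 at 0 °C. They were incubated 90 min with 5 nM [³H]flunitrazepam plus graded competitor, with 1 μM PK 11195 defining nonspecific binding. Film autoradiography (10 days, ¹⁴C standards) was read by densitometry. Ki = IC50/(1+[L]/Kd), Kd 40 nM; N = 3.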

Rattus norvegicus [11] = species: Rattus norvegicus; assay: Radioligand binding in blood after 6 hr; type: functional; how it was run: as §1
Rattus norvegicus [12] = species: Rattus norvegicus; assay: Radioligand binding in heart tissue after 5 min; type: functional; how it was run: as §1
Rattus norvegicus [13] = species: Rattus norvegicus; assay: Radioligand binding in brain tissue after 30 min; type: functional; how it was run: as §1
Rattus norvegicus [14] = species: Rattus norvegicus; assay: Radioligand binding in blood after 5 min; type: functional; how it was run: as §1
Rattus norvegicus [15] = species: Rattus norvegicus; assay: Radioligand binding in kidney tissue after 6 hr; type: functional; how it was run: as §1
Rattus norvegicus [16] = species: Rattus norvegicus; assay: Radioligand binding in thyroid tissue after 30 min; type: functional, Thyroid gland; how it was run: as §1
Translocator protein = Translocator protein (Rattus norvegicus, UniProt P16257); assay: Binding affinity for peripheral benzodiazepine receptor of rat kidney
Rattus norvegicus [17] = species: Rattus norvegicus; assay: Radioligand binding in kidney tissue after 5 min; type: functional; how it was run: as §1
Rattus norvegicus [18] = species: Rattus norvegicus; assay: Radioligand binding in thyroid tissue after 6 hr; type: functional, Thyroid gland; how it was run: as §1
Rattus norvegicus [19] = species: Rattus norvegicus; assay: Radioligand binding in brain tissue after 5 min; type: functional; how it was run: as §1
Rattus norvegicus [20] = species: Rattus norvegicus; assay: Radioligand binding in heart tissue after 30 min; type: functional; how it was run: as §1
Rattus norvegicus [21] = species: Rattus norvegicus; assay: Radioligand binding in heart tissue after 2 hr; type: functional; how it was run: as §1
Rattus norvegicus [22] = species: Rattus norvegicus; assay: (§2) Radioligand binding in brain tissue after 24 hr r; type: functional; how it was run: as §1
Rattus norvegicus [23] = species: Rattus norvegicus; assay: Radioligand binding in brain tissue after 2 hr; type: functional; how it was run: as §1
Rattus norvegicus [24] = species: Rattus norvegicus; assay: Radioligand binding in heart tissue after 24 hr r; type: functional; how it was run: as §1
Rattus norvegicus [25] = species: Rattus norvegicus; assay: Radioligand binding in thyroid tissue after 5 min; type: functional, Thyroid gland; how it was run: as §1
Rattus norvegicus [26] = species: Rattus norvegicus; assay: Radioligand binding in adrenal tissue after 2 hr; type: functional; how it was run: as §1
Rattus norvegicus [27] = species: Rattus norvegicus; assay: Radioligand binding in adrenal tissue after 24 hr r; type: functional; how it was run: as §1
Rattus norvegicus [28] = species: Rattus norvegicus; assay: as §2; type: functional; how it was run: as §1; remark: listed apart in the source
Rattus norvegicus [29] = species: Rattus norvegicus; assay: Radioligand binding in kidney tissue after 30 min; type: functional; how it was run: as §1
Rattus norvegicus [30] = species: Rattus norvegicus; assay: Radioligand binding in blood after 2 hr; type: functional; how it was run: as §1
Rattus norvegicus [31] = species: Rattus norvegicus; assay: Radioligand binding in thyroid tissue after 2 hr; type: functional, Thyroid gland; how it was run: as §1
Rattus norvegicus [32] = species: Rattus norvegicus; assay: Radioligand binding in thyroid tissue after 2 hr in rats given oral KI solution; type: functional, Thyroid gland
[33] = molecular target: Translocator protein (Rattus norvegicus) (UniProt P16257); assay: Reduced radioligand binding following 30 min intravenous 10 mg/kg PK11195 in brain tissue; type: functional, organism-based; parameters: dose 10 mg/kg
[34] = molecular target: Translocator protein (Rattus norvegicus) (UniProt P16257); assay: Reduced radioligand binding following 30 min intravenous 10 mg/kg PK11195 in heart tissue; type: functional, organism-based; parameters: dose 10 mg/kg
[35] = molecular target: Translocator protein (Rattus norvegicus) (UniProt P16257); assay: Reduced radioligand binding following 30 min intravenous 10 mg/kg PK11195 in adrenal gland; type: functional, organism-based; parameters: dose 10 mg/kg
[36] = molecular target: Translocator protein (Rattus norvegicus) (UniProt P16257); assay: Reduced radioligand binding following 30 min intravenous 10 mg/kg PK11195 in blood; type: functional, organism-based; parameters: dose 10 mg/kg
[37] = molecular target: Translocator protein (Rattus norvegicus) (UniProt P16257); assay: Reduced radioligand binding following 30 min intravenous 10 mg/kg PK11195 in lung tissue; type: functional, organism-based; parameters: dose 10 mg/kg
[38] = molecular target: Translocator protein (Rattus norvegicus) (UniProt P16257); assay: Reduced radioligand binding following 30 min intravenous 10 mg/kg PK11195 in kidney tissue; type: functional, organism-based; parameters: dose 10 mg/kg
[39] = molecular target: Translocator protein (Rattus norvegicus) (UniProt P16257); assay: Reduced radioligand binding following 30 min intravenous 10 mg/kg PK11195 in submaxillary gland; type: functional, organism-based; parameters: dose 10 mg/kg
[40] = molecular target: Translocator protein (Rattus norvegicus) (UniProt P16257); assay: Reduced radioligand binding following 30 min intravenous 10 mg/kg PK11195 in adrenal tissue; type: functional, organism-based; parameters: dose 10 mg/kg; settings: at 10 mg/kg

Chain of Translocator protein (Rattus norvegicus) (P16257 whole entry, looked up): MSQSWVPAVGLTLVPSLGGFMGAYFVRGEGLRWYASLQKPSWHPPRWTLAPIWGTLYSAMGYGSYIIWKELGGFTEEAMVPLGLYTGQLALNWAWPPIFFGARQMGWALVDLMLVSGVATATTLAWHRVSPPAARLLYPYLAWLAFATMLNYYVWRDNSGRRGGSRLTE
Chain of Translocator protein (P16257 whole entry, looked up): as above

## CN1C(=O)CN=C(c2ccc(Cl)cc2)c2cc(I)ccc21
Rattus norvegicus [1]
  Activity: 1.3
Rattus norvegicus [2]
  Activity: 0.25
Rattus norvegicus [3]
  Activity: 3.63
Rattus norvegicus [4]
  Activity: 0.15
Rattus norvegicus [5]
  Activity: 0.05
Rattus norvegicus [6]
  Activity: 0.57
Rattus norvegicus [7]
  Activity: 17.2
Rattus norvegicus [8]
  Activity: 4.85
Rattus norvegicus [9]
  Activity: 0.58
[10]
  pKi: < 6.00
Rattus norvegicus [11]
  Activity: 0.12
Rattus norvegicus [12]
  Activity: 1.15
Rattus norvegicus [13]
  Activity: 0.46
Rattus norvegicus [14]
  Activity: 0.2
Rattus norvegicus [15]
  Activity: 0.59
Rattus norvegicus [16]
  Activity: 4.42
Translocator protein
  pKi: 7.88
Rattus norvegicus [17]
  Activity: 1.1
Rattus norvegicus [18]
  Activity: 17.28
Rattus norvegicus [19]
  Activity: 0.75
Rattus norvegicus [20]
  Activity: 0.77
Rattus norvegicus [21]
  Activity: 0.63
Rattus norvegicus [22]
  Activity: 0.46
Rattus norvegicus [23]
  Activity: 0.41
Rattus norvegicus [24]
  Activity: 0.25
Rattus norvegicus [25]
  Activity: 1.5
Rattus norvegicus [26]
  Activity: 1.84
Rattus norvegicus [27]
  Activity: 0.42
Rattus norvegicus [28]
  Activity: 0.21
Rattus norvegicus [29]
  Activity: 0.74
Rattus norvegicus [30]
  Activity: 0.12
Rattus norvegicus [31]
  Activity: 5.57

## CN1C(=O)CN=C(c2ccc(I)cc2)c2cc(Cl)ccc21
Rattus norvegicus [1]
  Activity: 0.6
Rattus norvegicus [32]
  Activity: 0.49
Rattus norvegicus [2]
  Activity: 0.03
Rattus norvegicus [3]
  Activity: 7.85
[33]
  Distribution: 0.69
Rattus norvegicus [4]
  Activity: 0.11
[34]
  Distribution: 0.76
[34]; at 10 mg/kg
  Change: -34%
Rattus norvegicus [5]
  Activity: 0.01
Rattus norvegicus [6]
  Activity: 0.19
Rattus norvegicus [7]
  Activity: 10.85
Rattus norvegicus [8]
  Activity: 7.1
Rattus norvegicus [9]
  Activity: 0.51
[10]
  pKi: < 6.00
Rattus norvegicus [11]
  Activity: 0.05
Rattus norvegicus [12]
  Activity: 2.18
Rattus norvegicus [13]
  Activity: 0.6
Rattus norvegicus [14]
  Activity: 0.22
Rattus norvegicus [15]
  Activity: 0.21
[35]
  Distribution: 1.74
Rattus norvegicus [16]
  Activity: 2.25
Translocator protein
  pKi: 7.87
[36]
  Distribution: 0.16
Rattus norvegicus [17]
  Activity: 1.78
Rattus norvegicus [18]
  Activity: 11.85
[37]
  Distribution: 0.58
[37]; at 10 mg/kg
  Change: -46%
Rattus norvegicus [19]
  Activity: 1
Rattus norvegicus [20]
  Activity: 1.13
Rattus norvegicus [21]
  Activity: 0.5
Rattus norvegicus [22]
  Activity: 0.14
Rattus norvegicus [23]
  Activity: 0.35
Rattus norvegicus [24]
  Activity: 0.02
Rattus norvegicus [25]
  Activity: 3.27
Rattus norvegicus [26]
  Activity: 2.38
Rattus norvegicus [27]
  Activity: 0.05
[38]
  Distribution: 0.74
[38]; at 10 mg/kg
  Change: -35%
[39]
  Distribution: 0.74
[39]; at 10 mg/kg
  Change: -49%
Rattus norvegicus [28]
  Activity: 0.01
Rattus norvegicus [29]
  Activity: 1.05
Rattus norvegicus [30]
  Activity: 0.1
Rattus norvegicus [31]
  Activity: 4.26
[40]
  Change: -75%

## CN1C(=O)CN=C(c2ccc(Cl)cc2)c2cc(Cl)ccc21 [RO-54864]
[10]
  pKi: < 6.00
